Assay [1] has as its target Aldo-keto reductase family 1 member B1 (Bos taurus) (UniProt P16116). Put plainly: Inhibition of aldose reductase activity in partially purified bovine lens preparation at 10e-5 M. A digest of the protocol:
(§1)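 Partially purified bovine lens aldose reductase. Reduction of DL-glyceraldehyde substrate followed spectrophotometrically. Activity expressed as average inhibition at the tested concentrations, 1×10^-5, 1×10^-6, 1×10^-7 and 4×10^-6 M as printed; IC50 in M where given.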

In assay [2] the test system is Rattus norvegicus. The experiment in a line: Tested for in vivo inhibition of galactitol accumulation in the sciatic nerve of galactose-fed rats at the dose of 24.1 (mg/kg/day); NS=Not significant. It counts as functional, organism-based. A digest of the protocol: (§2)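 Rats were given a 20% galactose diet for 4 days, with the test compound administered in the diet. Sciatic nerve galactitol accumulation was measured, and activity is given as % inhibition at the stated daily dose (mg/kg/day). Values are mean ± SEM, n = 6 animals; p < 0.01 unless indicated. NS means no significant inhibition of polyol accumulation.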

Assay [3] has as its system Rattus norvegicus. The experiment in a line: Tested for in vivo inhibition of galactitol accumulation in the lens of galactose-fed rats at the dose of 24.1 (mg/kg/day); NS=Not significant. Conditions: Lens of camera-type eye. It counts as functional, organism-based.
Assay [4] deals with Aldo-keto reductase family 1 member B1 (Bos taurus) (UniProt P16116). Put plainly: Compound was tested in vitro for inhibition of aldose reductase activity in partially purified bovine lens preparation at 10e-5 M; Not significant; NS=Not significant. Summed up:
as §1

The test system of assay [5] is Rattus norvegicus. Put plainly: Tested for in vivo inhibition of galactitol accumulation in the sciatic nerve of galactose-fed rats at the dose of 47 (mg/kg/day); NS=Not significant. It counts as functional, organism-based. A digest of the protocol: as §2
Assay [6] relates to Rattus norvegicus. Put plainly: Tested for in vivo inhibition of galactitol accumulation in the lens of galactose-fed rats at the dose of 22 (mg/kg/day); NS=Not significant. It counts as functional, organism-based. As to conditions: Lens of camera-type eye.
Assay [7] deals with Rattus norvegicus. The experiment in a line: Tested for in vivo inhibition of galactitol accumulation in the sciatic nerve of galactose-fed rats at the dose of 22 (mg/kg/day); NS=Not significant. It counts as functional, organism-based. Summed up:
as §2

The test system of assay [8] is Rattus norvegicus. Put plainly: Tested for in vivo inhibition of galactitol accumulation in the lens of galactose-fed rats at the dose of 46.1 (mg/kg/day); NS=Not significant. It counts as functional, organism-based. As to conditions: Lens of camera-type eye.
For assay [9], the target named is Aldo-keto reductase family 1 member B1 (Bos taurus) (UniProt P16116). Put plainly: Inhibition of aldose reductase activity in partially purified bovine lens preparation at 4*10 e-8 M.
The test system of assay [10] is Rattus norvegicus. The experiment in a line: Tested for in vivo inhibition of galactitol accumulation in the sciatic nerve of galactose-fed rats at the dose of 46.1 (mg/kg/day); NS=Not significant. It counts as functional, organism-based. Summed up:
as §2

The subject of assay [11] is Rattus norvegicus. The experiment in a line: Tested for in vivo inhibition of galactitol accumulation in the sciatic nerve of galactose-fed rats at the dose of 87.3 (mg/kg/day); NS=Not significant. It counts as functional, organism-based. Summed up:
(§3)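 Rats fed a 20% galactose diet for 4 days, with test compound given in the diet at the stated daily dose (mg/kg/day). Read-out is inhibition of galactitol (polyol) accumulation in sciatic nerve. Values are % inhibition, mean ± SEM of six animals; p < 0.01 unless marked (some p < 0.05). NS = no significant inhibition of polyol accumulation. Tolrestat was the reference standard.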

Assay [12] deals with Rattus norvegicus. The experiment in a line: Tested for in vivo inhibition of galactitol accumulation in the lens of galactose-fed rats at the dose of 87.3 (mg/kg/day); NS=Not significant. Conditions: Lens of camera-type eye. The assay is classed as functional, organism-based. A digest of the protocol: (§4)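 Galactosemic rats were fed 20% galactose for 4 days, with the compound mixed into the diet. […] galactitol accumulation was measured, and activity is given as % inhibition at the stated daily dose (mg/kg/day). Values are mean ± SEM of six animals; p < 0.01 unless indicated. NS means no significant inhibition of polyol accumulation.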

Assay [13] concerns Rattus norvegicus. The experiment in a line: Tested for in vivo inhibition of galactitol accumulation in the sciatic nerve of galactose-fed rats at the dose of 24.8 (mg/kg/day); NS=Not significant. It counts as functional, organism-based. A digest of the protocol: as §2
In assay [14] the test system is Rattus norvegicus. The experiment in a line: Tested for in vivo inhibition of galactitol accumulation in the lens of galactose-fed rats at the dose of 24.8 (mg/kg/day); NS=Not significant. It counts as functional, organism-based. Conditions: Lens of camera-type eye.
The subject of assay [15] is Rattus norvegicus. The experiment in a line: Tested for in vivo inhibition of galactitol accumulation in the sciatic nerve of galactose-fed rats at the dose of 10.0 (mg/kg/day); NS=Not significant. It counts as functional, organism-based. Summed up: as §2
Assay [16] has as its system Rattus norvegicus. Put plainly: Tested for in vivo inhibition of galactitol accumulation in the sciatic nerve of galactose-fed rats at the dose of 97.1 (mg/kg/day); NS=Not significant. The assay is classed as functional, organism-based. Summed up: as §3
The test system of assay [17] is Rattus norvegicus. The experiment in a line: Tested for in vivo inhibition of galactitol accumulation in the lens of galactose-fed rats at the dose of 97.1 (mg/kg/day); NS=Not significant. The assay is classed as functional, organism-based. Conditions: Lens of camera-type eye. Summed up:
as §4

The subject of assay [18] is Rattus norvegicus. The experiment in a line: Tested for in vivo inhibition of galactitol accumulation in the sciatic nerve of galactose-fed rats at the dose of 48 (mg/kg/day). It counts as functional. A digest of the protocol: as §3
The subject of assay [19] is Rattus norvegicus. Put plainly: Tested for in vivo inhibition of galactitol accumulation in the lens of galactose-fed rats at the dose of 48 (mg/kg/day); NS=Not significant. It counts as functional, organism-based. As to conditions: Lens of camera-type eye.
The test system of assay [20] is Rattus norvegicus. Put plainly: tTested for in vivo inhibition of galactitol accumulation in the sciatic nerve of galactose-fed rats at the dose of 54 (mg/kg/day); NS=Not significant. The assay is classed as functional, organism-based. Summed up:
as §3

Assay [21] deals with Rattus norvegicus. The experiment in a line: Tested for in vivo inhibition of galactitol accumulation in the lens of galactose-fed rats at the dose of 54 (mg/kg/day); NS=Not significant. As to conditions: Lens of camera-type eye. It counts as functional, organism-based.
For assay [22], the system named is Rattus norvegicus. The experiment in a line: Tested for in vivo inhibition of galactitol accumulation in the sciatic nerve of galactose-fed rats at the dose of 9.9 (mg/kg/day); NS=Not significant. The assay is classed as functional, organism-based. Summed up:
as §3

Assay [23] has as its system Rattus norvegicus. The experiment in a line: Tested for in vivo inhibition of galactitol accumulation in the lens of galactose-fed rats at the dose of 25.0 (mg/kg/day); NS=Not significant. It counts as functional, organism-based. As to conditions: Lens of camera-type eye.
Assay [24] has as its system Rattus norvegicus. Put plainly: Tested for in vivo inhibition of galactitol accumulation in the sciatic nerve of galactose-fed rats. at the dose of 25.0 (mg/kg/day); NS=Not significant. The assay is classed as functional, organism-based. Summed up: as §3
Assay [25] deals with Rattus norvegicus. The experiment in a line: Tested for in vivo inhibition of galactitol accumulation in the lens of galactose-fed rats at the dose of 47.9 (mg/kg/day). It counts as functional, Lens of camera-type eye.
Assay [26] relates to Rattus norvegicus. Put plainly: Tested for in vivo inhibition of galactitol accumulation in the sciatic nerve of galactose-fed rats at the dose of 47.9 (mg/kg/day). It counts as functional. A digest of the protocol: as §2

Active and inactive are the calls of the source. The rule behind the calls is not given here.

On to `CONC(=O)CC1C(=O)N(Cc2ccc(Br)cc2F)C(=O)c2ccccc21` (centres undefined), for which, in [1], the inhibition – broadly, the drop in the measured response relative to a control, in per cent – came to 45%. For the same compound, the inhibition entry in assay [2] and in assay [3] was “inactive” in each case.

For `CN1C(=O)CC2(C(=O)N(Cc3ccc(Br)cc3F)C(=O)c3ccc(F)cc32)C(=O)N1C` (centres undefined), the inhibition result in assay [4] and in assay [5] was “inactive” each time.

On to `COc1c(CC(=O)O)c2ccccc2c(=O)n1Cc1ccc(Br)cc1F`, for which the inhibition result in [6] and in assay [7] was “inactive” throughout.

`COc1ccc2c(c1)C(=O)N(Cc1ccc(Br)cc1F)C(=O)C2CC(=O)O` (centres undefined): the inhibition result in [8] and in assay [10] was “inactive” each time. For the same compound, the inhibition in assay [9] was found to be 61%.

As for `CCN1C(=O)c2ccccc2C(CC(=O)NC(=O)OC)C1=O` (centres undefined), the inhibition entry in assay [11], in [1] and in assay [12] was “inactive” in each case.

`CCNC(=O)CC1C(=O)N(Cc2ccc(Br)cc2F)C(=O)c2ccccc21` (centres undefined): the inhibition result in assay [1], in [13] and in assay [14] was “inactive” in each case.

Regarding `O=C1CC2(C(=O)N1CC(F)(F)F)C(=O)N(Cc1ccc(Br)cc1F)C(=O)c1ccccc12` (centres undefined), the inhibition entry in assay [1] and in assay [15] was “inactive” throughout.

Turning to `CCCCN1C(=O)c2ccccc2C(CC(=O)NC(=O)OC)C1=O` (centres undefined), the inhibition entry in assay [1], in [16] and in assay [17] was “inactive” in each case.

In [1], `COC(=O)NC(=O)CC1C(=O)N(Cc2ccc(Br)cc2F)C(=O)c2ccccc21` (centres undefined) registered an inhibition of 84%. Besides, in [18], the Inhibition (as a rule, the share of the control response that was lost under treatment) is on record as 96%. Further, the inhibition result in assay [19] was “inactive”.

As for `O=C1CC2(N1)C(=O)N(Cc1ccc(Br)cc1F)C(=O)c1ccc(F)cc12` (centres undefined), the inhibition entry in assay [20] and in assay [21] was “inactive” in each case.

For `CON1C(=O)CC2(C(=O)N(Cc3ccc(Br)cc3F)C(=O)c3ccccc32)C1=O` (centres undefined), the inhibition result in [1] and in assay [22] was “inactive” in each case.

In assay [9], `O=C(O)CC1C(=O)N(Cc2ccc(Br)cc2F)C(=O)c2ccc(Cl)cc21` (centres undefined) gave an inhibition of 57%. Also, the inhibition entry in [23] and in assay [24] was “inactive” each time.

As to `COC(=O)NC(=O)CC1C(=O)N(C)C(=O)c2ccc(C(F)(F)F)cc21` (centres undefined), the inhibition in [1] was determined as 51%. The Inhibition in [25] is given as 26%; in assay [26], 52%.

The values above are taken from ChEMBL document CHEMBL1127562, “N-substituted spirosuccinimide, spiropyridazine, spiroazetidine, and acetic acid aldose reductase inhibitors derived from isoquinoline-1,3-diones. 2” (J Med Chem, 1994).
